test: Toxicity liver stage against HepG2, at 10uM; assay type: cell-based; design: test concentration 10 uM, cell line HepG2-A16-CD81EGFP; conditions: human, HepG2-A16-CD81EGFP cells; read-out: INHIBITION
Outline: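 Uninfected HepG2-A16-CD81EGFP cells, 3 × 10^3 per well, 1536-well, plated on prespotted compound at 10 μM final, parasite-free screening media added to match infected plates; puromycin 10 μM positive, DMSO 0.5% negative; run in parallel with 48 h PbLuc assay at 37 °C, 5% CO2; viability by CellTiter-Glo luminescence, normalized to controls.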

Point of comparison: `Cc1csc(C2CCCCN2C(=O)CN(C)C(C)C)n1` (stereo not drawn), cytotoxicity at 10 µM -3.62%. Against it:
- COc1ccc(C2=NOC(C(=O)N3CCCc4ccccc43)C2)cc1 (stereo not drawn) — higher, 0.863%
- CCN(CC)C(=O)CSc1nnc(CCNC(=O)OC(C)(C)C)o1 — higher, 12%
- COC(=O)[C@@H]1Cc2ncn(C(C)C)c2CN1S(=O)(=O)Cc1ccccc1 — higher, -2.51%
- CC(=O)N1N=C(Cc2ccccc2)OC1C(=O)NCC(C)C (stereo not drawn) — lower, -4.52%
- O=C(Nc1ncnc2c1CCC2)c1ccc2c(c1)OCO2 — higher, 4.42%
- Cc1cccc(OC2CCN(C(=O)c3ccc4ncsc4c3)CC2)n1 — lower, -3.78%
- CN(C)C(=O)N1CCC2(CCC(C(=O)N3CCCC3)O2)CC1 (stereo not drawn) — higher, -0.125%
- CCN1CC2(CCCCN2C(=O)c2ccn(C)n2)CC1=O (stereo not drawn) — higher, 10.5%
- c1cnc(N2CCCC3(CCN(Cc4cccs4)C3)C2)nc1 (stereo not drawn) — higher, 2.58%
- O=S(=O)(C1CC1)N1CCC2(CC1)COC(COc1ccccn1)C2 (stereo not drawn) — higher, 3.35%
- Cc1ccc(S(=O)(=O)N2CCCC3(CCCN3S(C)(=O)=O)C2)cc1F (stereo not drawn) — higher, 2.05%
- COCc1ncn2c1CN(C(=O)c1ccc[nH]1)CC2 — higher, 1.84%
- CC(C)CC(NC(=O)Nc1ccc(F)c(Cl)c1)C(=O)O (stereo not drawn) — higher, 8.19%
- COc1cc(C2CC(=O)Nc3c2c(=O)[nH]n3C2CCCCC2)ccc1O (stereo not drawn) — higher, -0.607%
- COc1cccc(CNC(=O)CC2CSc3ncc(C)c(=O)n32)c1 (stereo not drawn) — higher, 10.4%
- Cc1cc2nc(SCC(=O)N3CCCC3)n(C(C)C)c(=O)c2[nH]1 — lower, -7.53%
- Cc1nn(Cn2ccc(C(=O)N3CCC(C)CC3)n2)c(C)c1Cl — higher, -2.36%
- CCn1ccc(NC(=O)C2CCC(=O)N2Cc2ccc(C)o2)n1 (stereo not drawn) — higher, 6.17%
- Cc1cc(C2CCCN(S(=O)(=O)N(C)C)C2)ccn1 (stereo not drawn) — higher, 21.4%
- CC[C@@H](Cn1ncc2ccccc2c1=O)NC(=O)c1cnc(C)cn1 — higher, 7.92%
- CN(C)CC(=O)N1CCOCC(Cc2ccccn2)C1 (stereo not drawn) — higher, 5.88%
- CNC(=O)c1cn[nH]c1C1CCCN1C(=O)c1ccccn1 (stereo not drawn) — higher, 8.52%
- COCC(=O)N1CCN(C)C(=O)C(Cc2ccccc2-c2cccs2)C1 (stereo not drawn) — lower, -3.73%
- CNC(=O)c1cn[nH]c1C1CCCN1C(=O)c1cccnc1 (stereo not drawn) — lower, -23.3%
- O=C(Cc1ccccc1)N1CCOC(c2nc(-c3ncccn3)no2)C1 (stereo not drawn) — lower, -22.6%
- CN1CCc2nc(C3CCCN(C(=O)CC(C)(C)C)C3)ncc2C1 (stereo not drawn) — lower, -10.3%
- Cc1cc(C(F)(F)F)nc(N(C)Cc2c(C)noc2C)n1 — lower, -13.2%
- CS(=O)(=O)c1ccccc1-n1cc(NC(=O)CC(F)(F)F)cn1 — higher, 1.42%
- CC(SCCC(=O)NC(N)=O)c1cccc(F)c1 (stereo not drawn) — higher, 5.28%
- Cc1cc(C)n(CC(C)CNC(=O)CCc2ccco2)n1 (stereo not drawn) — higher, -1.05%
- CC(C)OCCCNC(=O)CN1CCN(c2nccs2)CC1 — higher, 3.44%
- CC(C)OCCC1CCCCN1S(=O)(=O)c1cnn(C)c1 (stereo not drawn) — higher, 5.68%
- CC(C)NC(=O)CNC(=O)c1csc(Cc2ccccc2F)n1 — lower, -4.44%
- O=C(NC1CCS(=O)(=O)C1)c1ccc(SCc2cscn2)cc1 (stereo not drawn) — higher, -1.23%
- CNC(=O)c1ccc(NC2CCN(CC(F)(F)F)C2=O)cc1Cl (stereo not drawn) — higher, -1.13%
- CC(C)N1CCC(CNC(=O)CCc2cc(F)ccc2F)C1 (stereo not drawn) — lower, -5.38%
- COC(=O)c1cccc(S(=O)(=O)Nc2ccc(F)c(C(N)=O)c2)c1 — higher, 8.67%
- CN1CCC(C(=O)N2CCC(=Cc3cccc(F)c3)CC2)CC1=O (stereo not drawn) — higher, -2.19%
- N#Cc1cnc(NC2CCN(C(=O)C3CC3)CC2)c(Cl)c1 — lower, -7.32%
- CCS(=O)(=O)NC1CCCN(Cc2ccn(C)c(=O)c2)C1 (stereo not drawn) — higher, -1.82%
- Cc1nnc(C(C)Nc2ccc(OCCc3ccccc3)nc2)o1 (stereo not drawn) — lower, -4.08%
- CCC(C)(CNC(=O)Nc1nccs1)N1CCOCC1 (stereo not drawn) — lower, -6.46%
- CC(C)NC(=O)NCc1ccccc1NS(=O)(=O)c1ccccc1 — higher, 9.6%
- CCNC(=O)NCc1ccnc(N(C)C)n1 — higher, -0.786%
- O=C(c1cc2c([nH]c1=O)CCC2)N1CCCC1c1ccccc1 (stereo not drawn) — lower, -5.76%
- Cn1c(C(=O)N2CCC(C(N)=O)C2)c(Cl)c2ccccc21 (stereo not drawn) — higher, 2.03%
- CC(CCO)Nc1cccc(C(F)(F)F)n1 (stereo not drawn) — higher, -2.8%
- CN(C)C(CNC(=O)c1ccc(-n2cnnn2)cc1)c1ccccc1Cl (stereo not drawn) — lower, -8.16%
- NC(=O)c1ccc(CNCC2CCN(CCO)CC2)cc1 — lower, -9.93%
- COc1ccc(Cn2ccnc2)cc1F — lower, -7.27%
- CCOC(=O)c1nc(CN2CCC(NC(=O)C(C)C)CC2)cs1 — higher, -2.98%
- O=C(c1c[nH]c2ncccc12)N1CCC(COc2ccccc2)CC1 — higher, 14.4%
- CN(Cc1ccsc1)C(=O)c1ccc(F)c(NS(C)(=O)=O)c1 — lower, -5.7%
- COc1ccccc1C(NC(=O)C1CCCC1)c1noc(C)n1 (stereo not drawn) — higher, -2.17%
- O=C(C1CCCOC1)N1CCc2ccc(F)cc21 (stereo not drawn) — higher, 2.35%
- O=C1CCC(C(=O)NCCOc2cccc(Cl)c2Cl)CN1 (stereo not drawn) — higher, 4.48%
- Cc1cccc(CN2CCN(C(=O)c3ccc(C)[nH]c3=O)CC2)c1 — higher, 12.8%
- O=C1CCC(C(=O)Nc2ccc(=O)n(Cc3ccc(Cl)c(Cl)c3)c2)N1 (stereo not drawn) — lower, -8.47%
- CC(C)c1ncc(Cl)c(C(=O)N2CCCN3CCCC3C2)n1 (stereo not drawn) — lower, -10.2%
- CC(=O)NCc1ccc(C(=O)Nc2ccc3c(c2)C(=O)NC3)cc1 — higher, 0.202%
- CC(=O)Nc1cc(CN(C)C)ccc1C — higher, -1.89%
- CC1c2cccn2CCN1C(=O)CCc1nc(C2CC2)no1 (stereo not drawn) — higher, -2.13%
- Cc1nc(C(C)C)sc1C(=O)NCC(C)(C)N1CCOCC1 — lower, -6.47%
- CCc1noc(CS(=O)(=O)CC(=O)N2c3ccccc3CC2C)n1 (stereo not drawn) — higher, 7.07%
- CCNC(=O)NC(=O)CN1CCOC(c2cccc(Br)c2)C1 (stereo not drawn) — higher, 1.83%
- O=C(Nc1ccccc1Oc1cccc(F)c1)NC1CCS(=O)(=O)C1 (stereo not drawn) — lower, -6.07%
- CC(C)c1nc(C2CCCN2c2cnc3cc(F)c(F)cc3n2)no1 (stereo not drawn) — higher, 5.18%
- CCN(C)C1CCCc2nc(C)sc21 (stereo not drawn) — higher, -0.887%
- Cn1cccc(NC(=O)N2CCC(Cc3ccccc3)C2)c1=O (stereo not drawn) — higher, 11.9%
- CC(C)(CNc1ccc(C#N)c(C(F)(F)F)c1)C(N)=O — higher, 20.2%
- CN(CC(F)(F)F)C(=O)CNC(=O)Cc1ccc(O)cc1Cl — higher, -1.11%
- CN(C)C(=O)CC1CCOc2ccccc21 (stereo not drawn) — higher, 4.17%
- CN1CCCC1CNC(=O)c1nnn(-c2ccc(F)cc2)c1C1CC1 (stereo not drawn) — lower, -15.9%
- COc1cccc(CN(C)C(=O)CN2CCN(c3nccn3C)CC2)c1 — higher, 14.3%
- Cc1cc(NS(=O)(=O)c2ccccc2F)ccc1-n1cccc1C(=O)O — lower, -5.67%
- CCC(C)N(Cc1cccnc1)Cc1cc2c(cc1OC)OCO2 (stereo not drawn) — higher, 3.17%
- CCCc1nccn1-c1ccc(C(C)O)cc1 (stereo not drawn) — higher, 5.38%
- O=C(NCCc1cscn1)c1coc(CN2CCOCC2)c1 — lower, -3.7%
- CN1C(=O)C2(CCN(c3ncccc3C(=O)O)CC2)c2ccccc21 — higher, -2.25%
- COCc1nc(C2CC2)nn1-c1cccc(F)c1 — higher, 2.64%
- CCn1c(N)nc2cc(C(=O)NCCc3ccncc3)cnc21 — higher, 1.22%
- Cc1csc(CNc2ccc(-c3nc(C4CC4)no3)cn2)n1 — lower, -16.2%
- Cc1nc2c(c(N[C@H](C(N)=O)C(C)C)n1)Cc1ccccc1OC2 — higher, 4.71%
- CN(C)C[C@@H]1CN(Cc2ccccc2C#N)C[C@@H]1CO — higher, -1.56%
- CCC[C@@H]1CN(Cc2ccccc2-c2ccco2)C[C@H]1NC(C)=O — higher, 20.9%
- COc1cccn(CC(=O)N(C)Cc2ccoc2)c1=O — lower, -9.93%
- COc1cccc(OCC2CCCN(C(C)=O)C2)c1 (stereo not drawn) — higher, 5.85%
- Cc1oc(C(=O)O)cc1S(=O)(=O)Nc1ccc(Cl)cc1F — higher, -0.354%
- NC(=O)c1cc(C2CCCN(C(=O)CCc3ccccn3)C2)n[nH]1 (stereo not drawn) — lower, -8.47%
- COc1ccc(C2CCCN2C(=O)NCCn2ccnc2)cc1OC (stereo not drawn) — higher, -2.16%
- CC(Cc1ccc(Cl)cc1)NC(=O)Nc1cnn(CC(N)=O)c1 (stereo not drawn) — lower, -5.86%
- CCc1ccsc1C(=O)N1CCN(CCN2C(=O)CCC2=O)CC1 — lower, -3.82%
- Cc1nn(C)c(N(C)C)c1CNCc1ccc(C(=O)N(C)C)cc1 — lower, -9.55%
- c1ccc(CCCN2CCOC(Cn3cccn3)C2)cc1 (stereo not drawn) — higher, 9.11%
- CC1CN(C(=O)CN(Cc2ccco2)Cc2cccs2)CCO1 (stereo not drawn) — lower, -7.68%
- COCCNC(=O)NCc1ccc(OC(C)C)c(F)c1 — lower, -8.48%
- O=C(c1nn(-c2ccccc2F)cc1O)N1CCCC1 — lower, -4.99%
- Cc1ccc(-c2nnc(CN3CCOC(Cn4cccn4)C3)o2)cc1 (stereo not drawn) — lower, -8.06%
- CN(C)S(=O)(=O)c1ccc(OCCNCCn2cccn2)cc1 — higher, 0.626%
- COc1cc(/C=C/c2ncc(C(=O)O)s2)cc(Cl)c1O — higher, 4.14%
- Cc1ccc(C(=O)N2CCN(C(=O)Nc3ccccn3)CC2)o1 — higher, 2.14%
- CNC(=O)[C@@H]1CC[C@@H]2[C@@H](CCN2Cc2cn(C)c3ccccc23)O1 — higher, 10.7%
- CC(C)NC1CCc2c(ccc(=O)n2CCN2CCCC2=O)C1 (stereo not drawn) — higher, 9.52%
- c1cc(CN2CC[C@@H]3[C@@H](CO[C@H]3CN3CCOCC3)C2)cs1 — higher, -1.19%
- COCCN1CCC12CCN(C(=O)c1ccsc1)CC2 — lower, -145%
- FC1(F)CCN(Cc2cccnc2)CC12CCN(c1cnccn1)C2 (stereo not drawn) — higher, 2.6%
- O=C(CCn1c(C(F)(F)F)cc2cccnc21)N1CCOCC1 — lower, -22.6%
- OC(CN1CCN(Cc2ccccc2)CC1)C1CC1 (stereo not drawn) — higher, 3.3%
- O=C([C@H]1COC[C@H]2CN(C3CCOCC3)C[C@H]21)N1CCC(F)CC1 — lower, -112%
- O=C(O)c1cc(C=Cc2ccccc2)ncn1 — higher, 5.17%
- O=C(c1ccncc1)N1C[C@H]2CC[C@@H](C1)N(C(=O)N1CCOCC1)C2 — higher, 2.44%
- Nc1ccc(C(=O)N2C[C@H]3CC[C@@H](C2)N(Cc2ccccc2)C3)cn1 — lower, -121%

— ChEMBL document CHEMBL4513216, “Probing the Open Global Health Chemical Diversity Library for Multistage-Active Starting Points for Next-Generation Antimalarials” (ACS Infect Dis, 2020)
